Measurements published in ChEMBL document CHEMBL4346653, “A2B Adenosine Receptor Antagonists with Picomolar Potency” (J Med Chem, 2019).

How the values were obtained:
[1] = target: T1, Adenosine receptor A1 (Homo sapiens) (UniProt P30542); experiment: Displacement of [3H]CCPA from recombinant human A1 adenosine receptor expressed in CHO cell membranes at 1 uM measured after 90 mins in presence of adenosine deaminase by liquid scintillation counting method relative to control
T1 sequence (whole entry): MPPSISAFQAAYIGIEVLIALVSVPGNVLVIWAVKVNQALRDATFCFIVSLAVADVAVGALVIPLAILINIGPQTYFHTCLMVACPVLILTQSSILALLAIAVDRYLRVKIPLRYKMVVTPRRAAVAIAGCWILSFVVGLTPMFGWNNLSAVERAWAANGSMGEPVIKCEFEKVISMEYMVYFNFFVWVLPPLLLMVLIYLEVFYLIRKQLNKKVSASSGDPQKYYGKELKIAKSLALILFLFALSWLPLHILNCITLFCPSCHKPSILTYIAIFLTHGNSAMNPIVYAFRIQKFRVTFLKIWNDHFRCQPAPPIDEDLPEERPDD
Outline: (§1)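 Single-point competition binding at human AR subtype membranes, each against its own tritiated radioligand. The test compound is given at 1 μM, and the result is reported as percent inhibition of radioligand binding. The radioligand-specific footnotes give n = 3.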

Adenosine receptor A2a = Adenosine receptor A2a (Homo sapiens, UniProt P29274); experiment: Displacement of [3H]MSX-2 from recombinant human A2A adenosine receptor expressed in CHO cell membranes measured after 30 mins in presence of adenosine deaminase by liquid scintillation counting method
Chain of Adenosine receptor A2a (P29274 whole entry): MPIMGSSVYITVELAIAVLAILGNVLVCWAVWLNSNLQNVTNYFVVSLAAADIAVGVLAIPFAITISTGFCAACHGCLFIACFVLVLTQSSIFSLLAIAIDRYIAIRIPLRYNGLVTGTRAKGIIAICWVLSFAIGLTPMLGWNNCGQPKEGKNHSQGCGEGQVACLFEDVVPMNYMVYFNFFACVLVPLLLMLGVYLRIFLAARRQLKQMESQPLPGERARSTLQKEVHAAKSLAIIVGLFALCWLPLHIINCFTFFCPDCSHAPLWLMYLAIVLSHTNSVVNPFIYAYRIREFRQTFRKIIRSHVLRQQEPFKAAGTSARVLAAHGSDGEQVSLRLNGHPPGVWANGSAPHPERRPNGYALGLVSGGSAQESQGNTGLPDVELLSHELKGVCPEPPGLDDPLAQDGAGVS
Outline: (§2)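 Competition binding on membranes of cells recombinantly expressing the human receptor (CHO or HEK cells), with tritiated radioligand per subtype: [3H]PSB-603 for A2B, [3H]MSX-2 for A2A, [3H]CCPA for A1, [3H]PSB-11 for A3. Ki ± SEM from n = 3, some from extrapolated curves. Weak binders are reported as % inhibition of radioligand binding at 1 μM.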

Adenosine receptor A3 = target: T2, Adenosine receptor A3 (Homo sapiens, UniProt P0DMS8); experiment: Displacement of [3H]PSB-11 from recombinant human A3 adenosine receptor expressed in CHO cell membranes measured after 45 mins in presence of adenosine deaminase by liquid scintillation counting method; outline: as §2
T2 sequence (P0DMS8 whole entry): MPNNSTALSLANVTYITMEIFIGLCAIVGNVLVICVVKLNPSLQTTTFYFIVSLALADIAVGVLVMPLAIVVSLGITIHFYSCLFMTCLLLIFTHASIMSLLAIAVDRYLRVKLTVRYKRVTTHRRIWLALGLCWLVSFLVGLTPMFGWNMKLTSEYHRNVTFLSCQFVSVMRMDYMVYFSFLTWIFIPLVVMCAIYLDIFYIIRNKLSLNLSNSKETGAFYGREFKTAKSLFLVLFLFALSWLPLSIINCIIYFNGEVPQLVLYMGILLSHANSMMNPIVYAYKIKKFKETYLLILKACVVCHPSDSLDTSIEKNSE

Adenosine receptor A1 = target: T3, Adenosine receptor A1 (Homo sapiens, UniProt P30542); experiment: Displacement of [3H]CCPA from recombinant human A1 adenosine receptor expressed in CHO cell membranes measured after 90 mins in presence of adenosine deaminase by liquid scintillation counting method; outline: as §2
T3 sequence (P30542 whole entry): T1 sequence (whole entry)

Adenosine receptor A2b = target: T4, Adenosine receptor A2b (Homo sapiens, UniProt P29275); experiment: Displacement of [3H]PSB-603 from recombinant human A2B adenosine receptor expressed in CHO cell membranes measured after 75 mins in presence of adenosine deaminase by liquid scintillation counting method; outline: as §2
T4 sequence (P29275 whole entry): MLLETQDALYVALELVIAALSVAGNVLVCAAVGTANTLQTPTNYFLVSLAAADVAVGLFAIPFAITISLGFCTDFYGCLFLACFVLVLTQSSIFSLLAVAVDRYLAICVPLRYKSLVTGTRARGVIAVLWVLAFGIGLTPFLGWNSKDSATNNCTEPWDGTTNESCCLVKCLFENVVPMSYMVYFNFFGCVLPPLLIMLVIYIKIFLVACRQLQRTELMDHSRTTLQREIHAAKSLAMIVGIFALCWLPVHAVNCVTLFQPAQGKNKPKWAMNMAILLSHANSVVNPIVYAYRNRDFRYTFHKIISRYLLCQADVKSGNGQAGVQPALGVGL

[2] = target: T5, Adenosine receptor A3 (Homo sapiens) (UniProt P0DMS8); experiment: Displacement of [3H]PSB-11 from recombinant human A3 adenosine receptor expressed in CHO cell membranes at 1 uM measured after 45 mins in presence of adenosine deaminase by liquid scintillation counting method relative to control; outline: as §1
T5 sequence (whole entry): T2 sequence (P0DMS8 whole entry)

Homo sapiens = organism: Homo sapiens; experiment: Selectivity index, ratio of Ki for displacement of [3H]MSX-2 from recombinant human A2A adenosine receptor expressed in CHO cell membranes to Ki for displacement of [3H]PSB-603 from recombinant human A2B adenosine receptor expressed in CHO cell membranes

Row | SMILES | inhibition [1] [%] | Ki (Adenosine receptor A2a) [nM] | Ki (Adenosine receptor A3) [nM] | Ki (Adenosine receptor A1) [nM] | Ki (Adenosine receptor A2b) [nM] | inhibition [2] [%] | Ratio Ki (Homo sapiens)
1 | CCCn1c(=O)[nH]c2nc(-c3ccc(S(=O)(=O)N4CCN(c5cccc(OC)c5)CC4)cc3)[nH]c2c1=O | -3 | 197 | > 1000 | > 1000 | 0.616 | -1 | 320
2 | CCCn1c(=O)[nH]c2nc(-c3ccc(S(=O)(=O)N4CCN(c5ccc(Cl)c(OC)c5)CC4)cc3)[nH]c2c1=O | – | 35.3 | > 1000 | 535 | 0.215 | 46 | 160
3 | CCCn1c(=O)[nH]c2nc(-c3ccc(S(=O)(=O)N4CCN(c5ccc(OCCO)cc5)CC4)cc3)[nH]c2c1=O | 24 | 168 | > 1000 | > 1000 | 6.08 | 23 | 30
4 | CCCn1c(=O)[nH]c2nc(-c3ccc(S(=O)(=O)N4CCN(Cc5ccc(Br)cc5)CC4)cc3)[nH]c2c1=O | 31 | 77.8 | > 1000 | > 1000 | 0.153 | 28 | 510
5 | CCCn1c(=O)[nH]c2nc(-c3ccc(S(=O)(=O)N(C)C)cc3)[nH]c2c1=O | – | 52.7 | 1220 | 190 | 18.6 | – | 3
6 | CCCn1c(=O)[nH]c2nc(-c3ccc(S(=O)(=O)N4CCN(C(=O)c5ccccc5)CC4)cc3)[nH]c2c1=O | 15 | 143 | > 1000 | > 1000 | 5.69 | 26 | 30
7 | CCCn1c(=O)[nH]c2nc(-c3ccc(S(=O)(=O)N4CCN(c5ccccc5Br)CC4)cc3)[nH]c2c1=O | 28 | 89.5 | > 1000 | > 1000 | 0.137 | 20 | 650
8 | CCCn1c(=O)[nH]c2nc(-c3ccc(S(=O)(=O)N4CCN(c5ccc(F)cc5)CC4)cc3)[nH]c2c1=O | 14 | 108 | > 1000 | > 1000 | 0.644 | 38 | 170
9 | CCCn1c(=O)[nH]c2nc(-c3ccc(S(=O)(=O)N4CCN(C)CC4)cc3)[nH]c2c1=O | – | 140 | > 1000 | 334 | 48.2 | 7 | 3
10 | CCCn1c(=O)c2[nH]c(-c3ccc(S(=O)(=O)N4CCN(c5ccc(Cl)cc5)CC4)cc3)nc2n(CC)c1=O | 24 | 322 | > 1000 | > 1000 | 4.31 | 28 | 75
11 | CCCn1c(=O)[nH]c2nc(-c3ccc(S(=O)(=O)N4CCN(c5ccccc5)CC4)cc3)[nH]c2c1=O | – | 122 | > 1000 | 364 | 0.643 | 27 | 190
12 | CCCn1c(=O)[nH]c2nc(-c3ccc(S(=O)(=O)N4CCN(Cc5ccc(N=[N+]=[N-])cc5)CC4)cc3)[nH]c2c1=O | – | 208 | > 1000 | 492 | 0.244 | 32 | 850
13 | CCCn1c(=O)[nH]c2nc(-c3ccc(S(=O)(=O)N4CCN(Cc5ccc(OCCO)cc5)CC4)cc3)[nH]c2c1=O | – | 241 | > 1000 | 560 | 12.2 | 17 | 20
14 | CCCn1c(=O)[nH]c2nc(-c3ccc(S(=O)(=O)N4CCN(c5ccccc5)C(C)C4)cc3)[nH]c2c1=O (stereo not drawn) | 15 | 293 | > 1000 | > 1000 | 7.15 | -2 | 40
15 | CCCn1c(=O)[nH]c2nc(-c3ccc(S(=O)(=O)N4CCN(Cc5cccc(OC)c5)CC4)cc3)[nH]c2c1=O | – | 131 | > 1000 | 205 | 1.28 | 27 | 100
16 | CCCn1c(=O)[nH]c2nc(-c3ccc(S(=O)(=O)N4CCN(c5ccc(O)cc5)CC4)cc3)[nH]c2c1=O | – | 96.7 | > 1000 | 356 | 4.3 | 21 | 20
17 | CCCn1c(=O)[nH]c2nc(-c3ccc(S(=O)(=O)N(C)CCc4ccccc4)cc3)[nH]c2c1=O | – | 357 | > 1000 | 1040 | 1.69 | 4 | 210
18 | CCCn1c(=O)[nH]c2nc(-c3ccc(S(=O)(=O)N4CCN(Cc5ccc(OCCOCCOC)cc5)CC4)cc3)[nH]c2c1=O | – | 314 | > 1000 | 1010 | 7.02 | 30 | 50
19 | CCCn1c(=O)[nH]c2nc(-c3ccc(S(=O)(=O)N4CCN(Cc5cccc(C)c5)CC4)cc3)[nH]c2c1=O | – | 189 | > 1000 | 795 | 0.397 | 17 | 480
20 | CCCn1c(=O)[nH]c2nc(-c3ccc(S(=O)(=O)N4CCN(c5ccccc5C)CC4)cc3)[nH]c2c1=O | – | 140 | > 1000 | 419 | 0.432 | 25 | 320
21 | CCCn1c(=O)[nH]c2nc(-c3ccc(S(=O)(=O)N4CCN(c5ccc(Cl)c(O)c5)CC4)cc3)[nH]c2c1=O | – | 40.7 | > 1000 | 113 | 0.421 | 31 | 100
